Data set [1] in a line: folding enthalpy; higher = less favourable; fluorescence melt of hairpins on a sequencing array, two-state fit. As to conditions: sodium 0.088 M. An outline of the steps:
(§1)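 Melting temperature and folding enthalpy were obtained by bootstrapped two-state fitting. Fits used Cy3 fluorescence of library hairpins with annealed Cy3 and quencher oligos on a sequenced MiSeq flow cell, imaged in 50 mM Na-HEPES pH 8.0, 25 mM NaCl in 2.5 °C steps up to 60 °C and normalised to pre-quench Cy3 and control constructs. Four replicates were combined by inverse-variance weighting, and fitted temperatures were raised by 9.35 °C to match UV melts.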

A short description of data set [2]: melting temperature; fluorescence melt of hairpins on a sequencing array, two-state fit, raised by 9.35 °C to match UV melts. As to conditions: sodium 0.088 M. The essentials:
as §1

GGAACACGAAAGTGGTCC (((.(((....))).))): the folding enthalpy in data set [1] was -31.7 kcal/mol. Besides, the Tm in data set [2] stood at 60.7 °C.
The matching figures for GGAACAGGAAACCGTTCC (((((.(....).))))): -31.7 kcal/mol and 45.5 °C.
As to GGAACAGGAAACTGTCCC ((.((((....)))).)), the folding enthalpy in data set [1] was -23.1 kcal/mol. In addition, the Tm in data set [2] amounted to 39.9 °C.
Taken in the same sequence, the figures for GGAACAGGAAACTGTTTC (.(((((....))))).) were -31.7 kcal/mol and 44.4 °C.
Consider GGAACCACGAAAGTGTCC (((..(((....)))))), for which, in data set [1], the folding enthalpy was -11.2 kcal/mol. The Tm in data set [2] is 28.1 °C.
The matching figures for GGAACCCGAAAGGGATCC (((.(((....))).))): -28 kcal/mol and 54.5 °C.
On to GGAACCCGAAAGGGCTCC (((.(((....))).))), for which the folding enthalpy in data set [1] was -32.4 kcal/mol. Further, the Tm in data set [2] is 54.5 °C.
As for GGAACCGAAAGGTCCTCC ((((((....)))..))), in data set [1], the folding enthalpy was -17.5 kcal/mol. The Tm in data set [2] turned out to be 50.2 °C.
Consider GGAACCGAAAGGTCTTCC ((((((....)))..))), for which, in data set [1], the folding enthalpy was -20.3 kcal/mol. In data set [2], the Tm worked out at 38.7 °C.
Regarding GGAACCGAAAGGTTATCC ((((((....)))..))), the folding enthalpy in data set [1] is -11.8 kcal/mol. Also, the Tm in data set [2] came to 35.9 °C.
GGAACCGAAAGGTTGTCC ((((((....)))..))): the folding enthalpy in data set [1] is -11.5 kcal/mol. Besides, the Tm in data set [2] turned out to be 36.1 °C.
In the case of GGAACCGAAAGGTTTTCC ((((((....)))..))), the folding enthalpy in data set [1] is -12.6 kcal/mol. Besides, the Tm in data set [2] was 35.6 °C.
For the sequence GGAACCGCGAAAGCGTCC (((..(((....)))))), the folding enthalpy in data set [1] was -7.7 kcal/mol. Besides, the Tm in data set [2] stood at 26.3 °C.
Consider GGAACCGGAAACAGTTCC (((((.(....).))))), for which the folding enthalpy in data set [1] was -28.4 kcal/mol. For the same sequence, the Tm in data set [2] turned out to be 40 °C.
GGAACCGGAAACGGCTCC (((.(((....))).))): the folding enthalpy in data set [1] is -28.5 kcal/mol. The Tm in data set [2] was determined as 50 °C.
Turning to GGAACGAAAGTTCC (((((....))))), in data set [1], the folding enthalpy is -33.3 kcal/mol. The Tm in data set [2] worked out at 64.3 °C.
For GGAACGCGAAAGCGATCC (((.(((....))).))), the folding enthalpy in data set [1] is -27.4 kcal/mol. Further, the Tm in data set [2] stood at 59 °C.
GGAACGGGAAACCGTCCC ((.((((....)))).)): in data set [1], the folding enthalpy was -18.5 kcal/mol. For the same sequence, the Tm in data set [2] was 48.2 °C.
GGAACGTCGAAAGACTCC (((..(((....)))))): the folding enthalpy in data set [1] was -11.7 kcal/mol. Also, the Tm in data set [2] worked out at 32.1 °C.
Taken in the same sequence, the figures for GGAACTGGAAACAATTCC ((((.((....)).)))) were -13.1 kcal/mol and 28.4 °C.
GGAACTGGAAACAGTCCC ((.((((....)))).)): in data set [1], the folding enthalpy is -25.4 kcal/mol. Further, the Tm in data set [2] was found to be 40 °C.
GGAACTGGAAACGGTTCC (((((.(....).))))): in data set [1], the folding enthalpy was -34.9 kcal/mol. Also, the Tm in data set [2] was 51 °C.
For the sequence GGAAGACGAAAGTCGTCC (((.(((....))).))), the folding enthalpy in data set [1] was -18.9 kcal/mol. Further, the Tm in data set [2] came to 56.2 °C.
Consider GGAAGAGGAAACCCTTCC (((((.(....).))))), for which the folding enthalpy in data set [1] is -30.7 kcal/mol. Also, in data set [2], the Tm came out at 37.8 °C.
With GGAAGCCCGAAAGGGTCC (((..(((....)))))), the folding enthalpy in data set [1] is -10.8 kcal/mol. Also, the Tm in data set [2] was found to be 35.4 °C.
For the sequence GGAAGCCGAAAGGCCTCC (((.(((....))).))), the folding enthalpy in data set [1] is -20.2 kcal/mol. Moreover, the Tm in data set [2] amounted to 48.4 °C.
Taken in the same sequence, the figures for GGAAGCGAAAGCTATCC ((((((....))).))) were -14.6 kcal/mol and 40.9 °C.
For the sequence GGAAGCGAAAGCTCATCC ((((((....)))..))), the folding enthalpy in data set [1] is -10 kcal/mol. The Tm in data set [2] was 29 °C.
With GGAAGCGAAAGCTCTTCC ((((((....)))..))), the folding enthalpy in data set [1] was -18.9 kcal/mol. Besides, the Tm in data set [2] was determined as 43 °C.
For the sequence GGAAGCGAAAGCTGGTCC ((((((....)))..))), in data set [1], the folding enthalpy is -11.6 kcal/mol. In data set [2], the Tm was determined as 36 °C.
Turning to GGAAGGGGAAACTCTTCC (((((.(....).))))), in data set [1], the folding enthalpy is -39.7 kcal/mol. Moreover, the Tm in data set [2] was determined as 46.3 °C.
Take GGAAGTCCGAAAGGATCC (((..(((....)))))): the folding enthalpy in data set [1] was -11.9 kcal/mol. Besides, in data set [2], the Tm stood at 28.7 °C.
For GGAAGTCGAAAGACGTCC (((.(((....))).))), the folding enthalpy in data set [1] is -23.7 kcal/mol. Moreover, in data set [2], the Tm was determined as 52.2 °C.
The matching figures for GGAAGTGGAAACACCTCC (((.(((....))).))): -23.5 kcal/mol and 36.6 °C.
Turning to GGAAGTGGAAACGCTTTC (.(((.(....).))).), the folding enthalpy in data set [1] was -19.6 kcal/mol. The Tm in data set [2] came to 31.4 °C.
For the sequence GGAATACGAAAGTATCC (((.(((....)))))), the folding enthalpy in data set [1] is -17.9 kcal/mol. For the same sequence, the Tm in data set [2] is 42.8 °C.
Regarding GGAATCGAAAGATTTCC ((((((....))).))), in data set [1], the folding enthalpy is -27 kcal/mol. Moreover, the Tm in data set [2] is 41.5 °C.
Regarding GGAATCGAAAGATTTTCC ((((((....)))..))), the folding enthalpy in data set [1] was -17.7 kcal/mol. In data set [2], the Tm was determined as 27.8 °C.
Taken in the same sequence, the figures for GGAATCGCGAAAGCGTCC (((..(((....)))))) were -8.44 kcal/mol and 29.2 °C.
In the case of GGAATCGGAAACGACTCC (((.(((....))).))), the folding enthalpy in data set [1] is -28.9 kcal/mol. In addition, the Tm in data set [2] is 40.4 °C.
Turning to GGAATCGGAAACGATTTC (.(((((....))))).), in data set [1], the folding enthalpy was -33.3 kcal/mol. The Tm in data set [2] stood at 47.9 °C.
The matching figures for GGAATCGGAAACGGTTCC ((((.((....)).)))): -44.5 kcal/mol and 52.2 °C.
As for GGAATGGGAAACCACTCC (((.(((....))).))), the folding enthalpy in data set [1] is -33.6 kcal/mol. Further, the Tm in data set [2] turned out to be 33.7 °C.
For GGAATGGGAAACCATTCC (((((((....))))))), the folding enthalpy in data set [1] is -45.1 kcal/mol. For the same sequence, the Tm in data set [2] was determined as 60.4 °C.
Taken in the same sequence, the figures for GGAATGGGAAACCGTTCC ((((.((....)).)))) were -39.1 kcal/mol and 50.8 °C.
The matching figures for GGAATGGGAAACCGTTTC (.((.((....)).)).): -18 kcal/mol and 30.7 °C.
The matching figures for GGAATTGCGAAAGCATCC (((..(((....)))))): -9.07 kcal/mol and 30.3 °C.
For GGAATTGGAAACAACTCC (((.(((....))).))), the folding enthalpy in data set [1] is -22.2 kcal/mol. Moreover, the Tm in data set [2] came to 30.3 °C.
Regarding GGAATTGGAAACAATCCC ((.((((....)))).)), in data set [1], the folding enthalpy was -20.1 kcal/mol. Besides, in data set [2], the Tm stood at 35.6 °C.
GGACAAGCGAAAGCTTCC (((..(((....)))))): the folding enthalpy in data set [1] is -12.3 kcal/mol. In data set [2], the Tm was determined as 29.2 °C.
As to GGACAAGGAAACTCGTCC ((((.((....)).)))), in data set [1], the folding enthalpy was -29.2 kcal/mol. For the same sequence, in data set [2], the Tm was 39.2 °C.
In the case of GGACAATCGAAAGATTCC (((..(((....)))))), in data set [1], the folding enthalpy was -8.86 kcal/mol. Besides, in data set [2], the Tm is 27.5 °C.
For the sequence GGACACACGAAAGTGTCC (((..(((....)))))), in data set [1], the folding enthalpy is -30.7 kcal/mol. Further, the Tm in data set [2] was determined as 57.9 °C.
Regarding GGACACCGAAAGGTATCC (((.(((....))).))), the folding enthalpy in data set [1] is -30.4 kcal/mol. Also, the Tm in data set [2] turned out to be 47.5 °C.
Taken in the same sequence, the figures for GGACACGAAAGTGATCC ((((((....))).))) were -21.7 kcal/mol and 48.5 °C.
With GGACACGAAAGTGCTTCC ((((((....)))..))), the folding enthalpy in data set [1] is -20.4 kcal/mol. Besides, the Tm in data set [2] is 40.4 °C.
On to GGACACGAAAGTGGTCC ((((((....))).))), for which the folding enthalpy in data set [1] was -21.6 kcal/mol. The Tm in data set [2] turned out to be 57 °C.
Take GGACACGCGAAAGCGTCC (((..(((....)))))): the folding enthalpy in data set [1] was -9.09 kcal/mol. For the same sequence, in data set [2], the Tm was 42.1 °C.
Take GGACACTCGAAAGAGTCC (((..(((....)))))): in data set [1], the folding enthalpy is -15.9 kcal/mol. Besides, the Tm in data set [2] was determined as 39 °C.
The matching figures for GGACAGCGAAAGCTATCC (((.(((....))).))): -24.7 kcal/mol and 45 °C.
The matching figures for GGACAGCGAAAGCTTCC (((.(((....)))))): -20.9 kcal/mol and 43.5 °C.
Turning to GGACAGGGAAACCTGTCC (((((((....))))))), in data set [1], the folding enthalpy is -37.4 kcal/mol. Besides, in data set [2], the Tm amounted to 68.3 °C.
Taken in the same sequence, the figures for GGACAGTCGAAAGACTCC (((..(((....)))))) were -12.8 kcal/mol and 31 °C.
Turning to GGACATCCGAAAGGATCC (((..(((....)))))), the folding enthalpy in data set [1] is -12.6 kcal/mol. Moreover, in data set [2], the Tm came to 29.3 °C.
As for GGACATCGAAAGATCTCC (((.(((....))).))), the folding enthalpy in data set [1] was -21.8 kcal/mol. Also, the Tm in data set [2] came to 32.6 °C.
Take GGACATCGAAAGATTCC (((.(((....)))))): in data set [1], the folding enthalpy is -26.4 kcal/mol. Moreover, the Tm in data set [2] is 38.6 °C.
As to GGACATCGAAAGATTTCC (((.(((....))).))), the folding enthalpy in data set [1] was -32 kcal/mol. In data set [2], the Tm is 39.6 °C.
For GGACATGGAAACATATCC (((.(((....))).))), in data set [1], the folding enthalpy was -21.6 kcal/mol. Further, in data set [2], the Tm turned out to be 30.5 °C.
Regarding GGACATGGAAACGTGTTC (.(((.(....).))).), in data set [1], the folding enthalpy was -23.8 kcal/mol. Further, in data set [2], the Tm came to 35 °C.
Turning to GGACCACGAAAGTGATCC (((.(((....))).))), in data set [1], the folding enthalpy was -29.1 kcal/mol. Also, the Tm in data set [2] was 51.5 °C.
For the sequence GGACCAGAAATGGTCC ((((((....)))))), the folding enthalpy in data set [1] is -43.7 kcal/mol. Also, in data set [2], the Tm stood at 63.7 °C.
The matching figures for GGACCCCGAAAGGGTCC (((.(((....)))))): -30.2 kcal/mol and 68 °C.
As to GGACCCGAAAGGGAGTCC ((((((....)))..))), the folding enthalpy in data set [1] is -20.9 kcal/mol. For the same sequence, the Tm in data set [2] was 49.9 °C.
